# Only a selection was taken, and hits are over-represented in it overall.
# bCat KO growth = beta-catenin-lacking colon tumor cell growth suppression; 1.5% of 140,000 active; AID 818; HCT116 beta-catenin knockout viability, CellTiter-Glo, 60 h; active compounds read low; viability, % at 10 µM;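 active means viability at or under a set limit, the compound median less 4 SD, cut at about 6% in these data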;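 further: 0% = Hyamine 1622 control at 20 µM and 100% = untreated cell control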
# Fibroblast inh = blocks proliferation of human lung fibroblasts | LL 47 human lung fibroblast viability, ATP luminescence; active compounds read low | viability, % at 10 µM | 1.1% of 85,000 active;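 active means viability at or below 50% in the single dose screen; inactive means viability above 50%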;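 further: compound exposure lasted 72 h before the ATP readout; 100% = median luminescence of untreated cell-only wells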
#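 material = human LL 47 lung fibroblast cells | dosing = compounds added from tenfold dosing solution, 0.1% DMSO final | timing = overnight cell rest, 72 h compound treatment at 37 °C | measured by = CellTiter-Glo luminescence measuring cellular ATP | evaluation = % viability versus median cells-only luminescence | control set = cell-only wells, no compound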
# H69AR inhibit = growth inhibitors of human H69AR lung tumor cells; H69AR lung tumor viability, ATP luminescence, 72 h; active compounds read low; viability, % at 10 µM; 6% of 85,000 active;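 active means viability at or below 40%; inactive means viability above 40%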;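 further: multidrug resistant small cell line overexpressing MRP-1 efflux transporter; 100% = mean luminescence of untreated control wells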
# PTEN del growth = growth suppressors of cells with PTEN tumor suppressor deletion | viability, % at 10 µM | 1.2% of 140,000 active | HCT116 PTEN-null viability, CellTiter-Glo, 60 h; active compounds read low | AID 827;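 active means viability at or below a set limit, 4 SD under the median of all tested compounds, cut at about 3.7% in these data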;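 further: PTEN knockout HCT116 line with beta catenin targeted HCT116 as companion control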
# HUVEC prolif 384 = inhibitors of human endothelial cell proliferation | HUVEC proliferation, CellTiter-Glo luminescence, 72 h; active compounds read low | viability, % at 10 µM (by protocol) | 1.1% of 86,000 active;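 active means viability at or below 30%; inactive means viability above 30%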;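 further: 100% = median luminescence of DMSO-only cell control wells on each plate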
# Starred values were filed as active, the others as inactive; . = not tested or not shown.
SMILES,bCat KO growth,Fibroblast inh,H69AR inhibit,PTEN del growth,HUVEC prolif 384
CCCCNc1c(NC(C)=O)c(=O)oc2ccccc12,90,.,.,97,.
Oc1ccc(-c2csc(-c3ccccc3)n2)cc1O,83,72,20*,84,29*
CCCC(=Nc1ccc(N)cc1)C1=C(O)C(C(=O)OC)C(C)(C)CC1=O (stereo unspecified),104,100,20*,96,88
CCC(SC1=N/C(=C/c2ccccc2OC)C(=O)N1c1ccccc1)C(=O)Nc1cc(C)on1 (stereo unspecified),94,.,.,79,.
Cc1cccc(N2CCN(C(=O)c3cn(C)c(=O)c4c3c3ccccc3n4C)CC2)c1C,34,85,31*,23,36
COc1ccc(-n2c(C)cc(-c3csc(NC(=O)c4ccc(S(=O)(=O)N(C)C)cc4)n3)c2C)cc1,96,.,.,90,.
Cc1c(NC(=S)NC(=O)c2cc3ccccc3o2)c(=O)n(-c2ccccc2)n1C,94,.,.,94,.
CC(C)C(=O)NC(c1ccc([N+](=O)[O-])cc1)c1c(O)ccc2ccccc12 (stereo unspecified),2.0*,.,.,1.8*,.
O=C(CSc1nnc(-c2cccnc2)n1-c1ccccc1)Nc1ccc2c(c1)OCO2,106,87,35*,96,96
COc1ccc(CCN2C(=O)C3C4C=CC(C3C2=O)C2C(=O)N(CCc3ccc(OC)c(OC)c3)C(=O)C42)cc1OC (stereo unspecified),53,103,40*,56,96
COCCNC(=O)CCSc1nc(-c2ccc(OC)cc2)cc(C(F)(F)F)n1,94,106,68,82,93
CCC(C)COC(=O)C(C#N)c1nc2ccccc2nc1N1CCCCC1 (stereo unspecified),74,98,82,76,104
Cc1ccc(OCc2nc(-c3ccccn3)n[nH]2)cc1,91,100,33*,72,82
Clc1ccc(C(c2nnnn2C2CCCC2)N2CCN(Cc3ccncc3)CC2)cc1 (stereo unspecified),78,.,.,73,.
CCc1ccccc1NC(=O)CSc1nnc(Cn2nnc3ccccc32)n1C,91,101,86,100,91
COc1ccc(C2CC3(CC(C)(C)NC(SC)=N3)Oc3cc(O)cc(C)c32)cc1 (stereo unspecified),10,.,.,12,.
C=CC(=O)N1c2ccccc2Sc2ccc(NC(=O)OCC)cc21,73,68,26*,78,46
CC(c1ccccc1)N1CC(C(=O)N2CCN(c3ccc(F)cc3)CC2)CC1=O (stereo unspecified),87,97,99,90,110
Cc1ccc(-c2nn(CC(=O)NCc3cc(-c4nn(C)c(=O)c5ccccc45)ccc3C)c(=O)c3ccccc23)cc1,83,4.9*,2.1*,89,4.1*
Cc1ccc(C)c(-n2nnnc2Sc2nnnn2-c2ccccc2)c1,2.0*,24*,2.3*,1.8*,15*
CC1CCCCN1CC(=O)Nc1ccccc1Sc1ccccc1 (stereo unspecified),78,.,.,76,.
O=C(C1CC1)N1CCC(c2nc(-c3ccc(S(=O)(=O)N4CCCC4)cc3)no2)CC1,97,109,93,72,98
CCN(CC)C(=O)c1ccc2c(c1[N+](=O)[O-])C(=O)c1ccccc1C2=O,8,.,.,2.6*,.
COc1ccc(-c2nn(-c3ccccc3)cc2C(=O)OCC(=O)c2ccc(C)c([N+](=O)[O-])c2)cc1,77,.,.,64,.
CCN(CC)S(=O)(=O)c1ccc2oc(C(=O)O)c(C)c2c1,95,90,97,102,99
SMILES,bCat KO growth,Fibroblast inh,H69AR inhibit,PTEN del growth,HUVEC prolif 384
CCOC(=O)CN1C(=O)C(O)(CC(=O)c2cccc(OC)c2)c2ccccc21 (stereo unspecified),49,95,28*,56,101
Cc1cc(=O)n2[nH]c(C)c(-c3ccc(Cl)cc3)c2n1,21,78,36*,18,71
CC(C)CNS(=O)(=O)c1ccc(OCC(=O)NCC2CCCO2)c(Cl)c1 (stereo unspecified),92,99,107,92,91
O=C(COC(=O)c1ccccc1Sc1ccc(C(F)(F)F)cc1[N+](=O)[O-])NC(=O)NC1CCCC1,67,.,.,59,.
Cc1cc(NC(=O)CSc2nnc3c(C)cc4c(C)ccc(C)c4n23)no1,31,71,26*,32,51
CCCNC(=O)COC(=O)c1ccccc1OCc1ccc(Cl)cc1,90,.,.,83,.
Cc1cccc(C)c1NC(=O)CNC(=O)CCC(=O)c1cccs1,95,.,.,88,.
CCN(CC)c1ccc2cc(C(=O)Nc3cccnc3N3CCOCC3)c(=O)oc2c1,.,64,21*,.,60
Cc1nn(CC(O)CN2c3ccccc3Sc3ccccc32)c(C)c1Br (stereo unspecified),65,88,27*,52,59
CN1C(=O)C(O)(CC(=O)c2ccccc2O)c2cc(Br)ccc21 (stereo unspecified),30,77,20*,22,55
CC(=O)c1sc(NC(=O)C(C)(C)C)nc1C,91,112,91,109,90
c1ccc(CCNc2ncnc3scc(C4COc5ccccc5O4)c23)cc1 (stereo unspecified),55,97,28*,50,87
Cn1cnnc1SCc1ccc(C(=O)N=Nc2c(O)n(Cc3ccc(Cl)cc3)c3ccccc23)cc1,3.8*,.,.,4,.
COCCn1cnc2c1c(=O)n(CC(=O)OCC(=O)NCC(F)(F)F)c(=O)n2Cc1ccccc1,89,.,.,95,.
CCOc1ccc(C2NC(=O)c3sc(=S)n(-c4ccccc4)c3N2)cc1 (stereo unspecified),103,.,.,99,.
CCOc1cc(CNCc2ccncc2)cc(Cl)c1OC,91,.,.,106,.
COc1cc(NC(=O)C2=C(N3CCOCC3)/C(=C\c3ccc(Cl)cc3Cl)CC2)cc(OC)c1OC,71,.,.,67,.
Oc1ccc2ccccc2c1C1Nc2cccc3cccc(c23)N1,72,93,110,73,84
CCN(CC)CCNC(=O)c1nn(-c2ccc(C)cc2)c(=O)c2c1c1ccccc1n2C,7,54,64,6,20*
CC(C)(C)c1nnc2sc(SCCN3C(=O)c4ccccc4C3=O)nn2c1=O,87,98,78,86,97
CCCS(=O)(=O)c1c(S(=O)(=O)CCC)c2cc(CC)ccn2c1C(=O)OC,84,91,24*,81,103
Cc1cccnc1Nc1nc(-c2ccc(O)cc2O)cs1,67,84,8.0*,65,14*
COc1cc(C(=O)Nc2cccc3cccnc23)cc(OC)c1OC,83,96,71,77,90
Cc1nn(Cc2c(Cl)cccc2Cl)c(Cl)c1/C=N/NC(=O)c1cccnc1,88,.,.,83,.
Cn1c(=O)c2c(nc(CN3CCN(Cc4ccccc4)CC3)n2Cc2ccc(Cl)cc2)n(C)c1=O,16,45*,10*,25,70
Cc1nc(N2CCN(Cc3ccc4c(c3)OCO4)CC2)c2oc3ccccc3c2n1,.,69,23*,.,77
COc1ccc(NC(=S)NC(NC(=O)c2cccc(Cl)c2)C(Cl)(Cl)Cl)c([N+](=O)[O-])c1 (stereo unspecified),66,94,2.9*,65,12*
Cc1ccc(C2Oc3ccccc3C3=C2C(c2cccs2)n2ncnc2N3)cc1 (stereo unspecified),26,44*,18*,23,66

# Bioassay records (PubChem)
